According to ChEMBL document CHEMBL3785069, “Tumour-specific cytotoxicity and structure-activity relationships of novel 1-[3-(2-methoxyethylthio)propionyl]-3,5-bis(benzylidene)-4-piperidones” (Bioorg Med Chem, 2016):

Tests used:
[1] = Cytotoxicity against human Molt4/C8 cells after 72 hrs by MTT assay; format: functional, cell-based; details: MOLT-4, 72 h
Procedure, shortened: (§1)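 Leukemic cells exposed to a concentration series of each compound in RPMI 1640 medium at 37 °C, 72 h for Molt4/C8 and CEM, 48 h for L1210.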

[2] = system: CCRF-CEM; assay: Cytotoxicity against human CEM cells after 72 hrs by MTT assay; format: functional, cell-based; procedure, shortened: as §1
[3] = system: L1210; assay: Cytotoxicity against mouse L1210 cells after 48 hrs by MTT assay; format: functional, cell-based; details: L1210, 48 h; procedure, shortened: as §1
[4] = Cytotoxicity against human HSC2 cells after 48 hrs by MTT assay; format: functional; details: HSC-2, 48 h
Procedure, shortened: (§2)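 Oral carcinoma (HSC-2, HSC-3, HSC-4) and nonmalignant HGF and HPLF cells incubated with graded compound concentrations at 37 °C for 48 h in DMEM plus 10% heat-inactivated FBS. Viability read by MTT. CC50 from duplicate runs, differing by under 10% at each concentration.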

[5] = Cytotoxicity against human HSC3 cells after 48 hrs by MTT assay; format: functional; details: HSC-3, 48 h; procedure, shortened: as §2
[6] = Cytotoxicity against human HSC4 cells after 48 hrs by MTT assay; format: functional; details: HSC-4, 48 h; procedure, shortened: as §2
[7] = Cytotoxicity against human HGF cells after 48 hrs by MTT assay; format: cell-based; procedure, shortened: as §2
[8] = Cytotoxicity against human HPLF cells after 48 hrs by MTT assay; format: cell-based; procedure, shortened: as §2
[9] = system: HSC-2; assay: Selectivity index, ratio of average CC50 for human HGF and HPLF cells to CC50 for human HSC2 cells; details: pooled result: one value given for 2 cell lines, strains, targets or settings
[10] = system: HSC-3; assay: Selectivity index, ratio of average CC50 for human HGF and HPLF cells to CC50 for human HSC3 cells; details: pooled result: one value given for 2 cell lines, strains, targets or settings
[11] = system: HSC-4; assay: Selectivity index, ratio of average CC50 for human HGF and HPLF cells to CC50 for human HSC4 cells; details: pooled result: one value given for 2 cell lines, strains, targets or settings

COCCSCCC(=O)N1C/C(=C\c2ccc(F)cc2)C(=O)/C(=C/c2ccc(F)cc2)C1
IC50 [1]: 1.72 µM
IC50 [2]: 1.6 µM
IC50 [3]: 5.85 µM
CC50 [4]: 0.76 µM
CC50 [5]: 1.19 µM
CC50 [6]: 0.56 µM
CC50 at 48 h [7]: 5.27 µM
CC50 at 48 h [8]: 4.99 µM
Selectivity Index [9]: 6.75
Selectivity Index [10]: 4.31
Selectivity Index [11]: 9.16

COCC[S+]([O-])CCC(=O)N1C/C(=C\c2ccc(F)cc2)C(=O)/C(=C/c2ccc(F)cc2)C1 (configuration not stated)
IC50 [1]: 1.28 µM
IC50 [2]: 0.83 µM
IC50 [3]: 3.33 µM
CC50 [4]: 0.69 µM
CC50 [5]: 1.01 µM
CC50 [6]: 0.7 µM
CC50 at 48 h [7]: 4.83 µM
CC50 at 48 h [8]: 4.21 µM
Selectivity Index [9]: 6.55
Selectivity Index [10]: 4.48
Selectivity Index [11]: 6.46

COCC[S+]([O-])CCC(=O)N1C/C(=C\c2ccccc2)C(=O)/C(=C/c2ccccc2)C1 (configuration not stated)
IC50 [1]: 1.62 µM
IC50 [2]: 1.29 µM
IC50 [3]: 4.91 µM
CC50 [4]: 0.58 µM
CC50 [5]: 2.1 µM
CC50 [6]: 1.02 µM
CC50 at 48 h [7]: 9.09 µM
CC50 at 48 h [8]: 9.1 µM
Selectivity Index [9]: 15.7
Selectivity Index [10]: 4.33
Selectivity Index [11]: 8.92

COCCSCCC(=O)N1C/C(=C\c2ccc(C)cc2)C(=O)/C(=C/c2ccc(C)cc2)C1
IC50 [1]: 2.66 µM
IC50 [2]: 1.95 µM
IC50 [3]: 4.9 µM
CC50 [4]: 1.45 µM
CC50 [5]: 1.7 µM
CC50 [6]: 1.2 µM
CC50 at 48 h [7]: 10.3 µM
CC50 at 48 h [8]: 9.17 µM
Selectivity Index [9]: 6.72
Selectivity Index [10]: 5.73
Selectivity Index [11]: 8.12

COCCS(=O)(=O)CCC(=O)N1C/C(=C\c2ccccc2)C(=O)/C(=C/c2ccccc2)C1
IC50 [1]: 1.66 µM
IC50 [2]: 1.14 µM
IC50 [3]: 2.67 µM
CC50 [4]: 1.46 µM
CC50 [5]: 1.19 µM
CC50 [6]: 1.3 µM
CC50 at 48 h [7]: 9.59 µM
CC50 at 48 h [8]: 8.43 µM
Selectivity Index [9]: 6.17
Selectivity Index [10]: 7.57
Selectivity Index [11]: 6.93

COCCSCCC(=O)N1C/C(=C\c2ccc(Cl)cc2)C(=O)/C(=C/c2ccc(Cl)cc2)C1
IC50 [1]: 1.73 µM
IC50 [2]: 1.24 µM
IC50 [3]: 3.44 µM
CC50 [4]: 1.09 µM
CC50 [5]: 1.03 µM
CC50 [6]: 0.81 µM
CC50 at 48 h [7]: 5.24 µM
CC50 at 48 h [8]: 5.97 µM
Selectivity Index [9]: 5.15
Selectivity Index [10]: 5.45
Selectivity Index [11]: 6.93

N[C@@H](Cc1ccc(N(CCCl)CCCl)cc1)C(=O)O [MELPHALAN]
IC50 [1]: 3.48 µM
IC50 [2]: 1.74 µM
IC50 [3]: 5.94 µM
CC50 [4]: 16.7 µM
CC50 [5]: 9.9 µM
CC50 [6]: 11.1 µM
CC50 at 48 h [7]: 78 µM
CC50 at 48 h [8]: 77.1 µM
Selectivity Index [9]: 4.65
Selectivity Index [10]: 7.84
Selectivity Index [11]: 6.99
